Laboratory results from ChEMBL document CHEMBL2331220, “Benzimidazole clubbed with triazolo-thiadiazoles and triazolo-thiadiazines: new anticancer agents” (2013).

Key:
Assay type in all cases: functional
SR = assay: Cytotoxicity against human SR cells after 48 hrs by SRB assay
How it was run: (§1)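 NCI 60-line five-dose screen: cells plated, held 24 h at 37 °C, 5% CO₂ before treatment, with a TCA-fixed time-zero plate. Five final concentrations (0.01–100 µM, 10-fold dilutions) for 48 h. Cells fixed with cold TCA (10% final) and stained with 0.4% SRB in 1% acetic acid. Dye dissolved in 10 mM Tris and read at 515 nm. GI₅₀, TGI and LC₅₀ taken from percent-growth curves.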

MDA-MB-468 = assay: Cytotoxicity against human MDA-MB-468 cells after 48 hrs by SRB assay; conditions: MDA-MB-468, 48 h
How it was run: (§2)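 NCI 60-line five-dose screen. Cells were preincubated 24 h at 37 °C under 5% CO2 and 100% humidity, and time-zero plates were TCA-fixed when compound was added. Five 10-fold concentrations (0.01–100) were tested for 48 h. Cells were fixed with cold TCA (final 10%, 60 min, 4 °C), stained with 0.4% SRB for 10 min, and read at 515 nm. GI50, TGI and LC50 came from growth-percentage formulas, with out-of-range values given as > or <.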

PC-3 = assay: Cytotoxicity against human PC3 cells after 48 hrs by SRB assay; conditions: PC-3, 48 h; how it was run: as §2
UACC-62 = assay: Cytotoxicity against human UACC62 cells after 48 hrs by SRB assay; conditions: UACC-62, 48 h; how it was run: as §1
UACC-257 = assay: Cytotoxicity against human UACC257 cells after 48 hrs by SRB assay; conditions: UACC-257, 48 h; how it was run: as §1
T47D = assay: Cytotoxicity against human T47D cells after 48 hrs by SRB assay; how it was run: as §1
OVCAR-4 = assay: Cytotoxicity against human OVCAR4 cells after 48 hrs by SRB assay; conditions: OVCAR-4, 48 h; how it was run: as §2
A498 = assay: Cytotoxicity against human A498 cells after 48 hrs by SRB assay; conditions: A498, 48 h; how it was run: as §2
TK-10 = assay: Cytotoxicity against human TK10 cells after 48 hrs by SRB assay; conditions: TK-10, 48 h; how it was run: as §1
NCI-H460 = assay: Cytotoxicity against human NCI-H460 cells after 48 hrs by SRB assay; conditions: NCI-H460, 48 h; how it was run: as §2
SK-MEL-2 = assay: Cytotoxicity against human SK-MEL-2 cells after 48 hrs by SRB assay; conditions: SK-MEL-2, 48 h; how it was run: as §2
SK-OV-3 = assay: Cytotoxicity against human SKOV3 cells after 48 hrs by SRB assay; conditions: SK-OV-3, 48 h; how it was run: as §1
MOLT-4 = assay: Cytotoxicity against human MOLT4 cells after 48 hrs by SRB assay; conditions: MOLT-4, 48 h; how it was run: as §2
MCF7 = assay: Cytotoxicity against human MCF7 cells after 48 hrs by SRB assay; conditions: MCF7, 48 h; how it was run: as §2
DU-145 = assay: Cytotoxicity against human DU145 cells after 48 hrs by SRB assay; conditions: DU-145, 48 h; how it was run: as §2
IGROV-1 = assay: Cytotoxicity against human IGROV1 cells assessed as cell growth at 10 uM after 48 hrs by SRB assay relative to control; conditions: IGROV-1, 48 h, read-out: Activity
How it was run: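 Single-dose NCI screen. Compound was added at 1 × 10^-5 M and cultures were incubated 48 h. End point was sulforhodamine B protein staining, reported as percent growth of treated cells versus untreated control cells.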

HCT-116 = assay: Cytotoxicity against human HCT116 cells after 48 hrs by SRB assay; conditions: HCT-116, 48 h; how it was run: as §2
OVCAR-3 = assay: Cytotoxicity against human OVCAR3 cells after 48 hrs by SRB assay; conditions: OVCAR-3, 48 h; how it was run: as §2
[1] = read-out: LC50 (the source's name)
[2] = read-out: pLC50 (the source's name) (converted)

Work on `O=C(CCc1nnc2sc(-c3ccc(Cl)cc3Cl)nn12)c1nc2ccccc2[nH]1` yielded a GI50 (SR; read-out: GI50) of 333 nM, a CC50 (SR; [1]) greater than 100000 nM and a TGI (SR; read-out: TGI) greater than 100000 nM. The GI50 (SR; read-out: pGI50 (converted)) was 331 nM, the CC50 (SR; [2]) was greater than 100000 nM and the TGI (SR; read-out: pTGI) was greater than 100000 nM. For the same molecule, the GI50 (MDA-MB-468; read-out: GI50) was 699 nM, the LC50 (MDA-MB-468; read-out: LC50) was 5410 nM and the TGI (MDA-MB-468; read-out: TGI) was 2150 nM. The GI50 (MDA-MB-468; read-out: pGI50 (converted)) was 692 nM, the LC50 (MDA-MB-468; read-out: pLC50 (converted)) was 5370 nM and the TGI (MDA-MB-468; read-out: pTGI (converted)) was 2140 nM. For the same molecule, the GI50 (PC-3; read-out: GI50) was 695 nM, the LC50 (concentration killing 50% of cells) (PC-3; read-out: LC50) was greater than 100000 nM and the TGI (PC-3; read-out: TGI) was 3900 nM. It also gave a GI50 (PC-3; read-out: pGI50 (converted)) of 692 nM, an LC50 (concentration killing 50% of cells) (PC-3; read-out: pLC50 (converted)) greater than 100000 nM and a TGI (PC-3; read-out: pTGI (converted)) of 3890 nM. It also gave a GI50 (UACC-62; read-out: GI50) of 1060 nM, an LC50 (concentration giving 50% net cell kill) (UACC-62; read-out: LC50) of 5610 nM and a TGI (UACC-62; read-out: TGI) of 2440 nM. For the same molecule, the GI50 (UACC-62; read-out: pGI50 (converted)) was 1070 nM, the LC50 (concentration giving 50% net cell kill) (UACC-62; read-out: pLC50 (converted)) was 5620 nM and the TGI (UACC-62; read-out: pTGI (converted)) was 2450 nM. The GI50 (UACC-257; read-out: GI50) was 2100 nM, the LC50 (UACC-257; read-out: LC50) was 22500 nM and the TGI (UACC-257; read-out: TGI) was 5010 nM. It also gave a GI50 (UACC-257; read-out: pGI50 (converted)) of 2090 nM, an LC50 (UACC-257; read-out: pLC50 (converted)) of 22400 nM and a TGI (UACC-257; read-out: pTGI (converted)) of 5010 nM. For the same molecule, the GI50 (T47D; read-out: GI50) was 753 nM, the LC50 (concentration giving 50% net cell kill) (T47D; read-out: LC50) was 7060 nM and the TGI (T47D; read-out: TGI) was 2510 nM. For the same molecule, the GI50 (T47D; read-out: pGI50 (converted)) was 759 nM, the LC50 (concentration giving 50% net cell kill) (T47D; read-out: pLC50 (converted)) was 7080 nM and the TGI (T47D; read-out: pTGI (converted)) was 2510 nM. The GI50 (OVCAR-4; read-out: GI50) was 971 nM, the CC50 (OVCAR-4; [1]) was 8040 nM and the TGI (OVCAR-4; read-out: TGI) was 2820 nM. For the same molecule, the GI50 (OVCAR-4; read-out: pGI50 (converted)) was 977 nM, the CC50 (OVCAR-4; [2]) was 8130 nM and the TGI (OVCAR-4; read-out: pTGI (converted)) was 2820 nM. It also gave a GI50 (A498; read-out: GI50) of 1100 nM, an LC50 (concentration giving 50% net cell kill) (A498; read-out: LC50) of 4890 nM and a TGI (A498; read-out: TGI) of 2320 nM. For the same molecule, the GI50 (A498; read-out: pGI50 (converted)) was 1100 nM, the LC50 (concentration giving 50% net cell kill) (A498; read-out: pLC50 (converted)) was 4900 nM and the TGI (A498; read-out: pTGI (converted)) was 2340 nM. For the same molecule, the GI50 (TK-10; read-out: GI50) was 2010 nM, the LC50 (TK-10; read-out: LC50) was 6300 nM and the TGI (TK-10; read-out: TGI) was 3550 nM. For the same molecule, the GI50 (TK-10; read-out: pGI50 (converted)) was 2000 nM, the LC50 (TK-10; read-out: pLC50 (converted)) was 6310 nM and the TGI (TK-10; read-out: pTGI (converted)) was 3550 nM. It also gave a GI50 (NCI-H460; read-out: GI50) of 766 nM, a CC50 (NCI-H460; [1]) of 5210 nM and a TGI (NCI-H460; read-out: TGI) of 2170 nM. The GI50 (NCI-H460; read-out: pGI50 (converted)) was 759 nM, the CC50 (NCI-H460; [2]) was 5250 nM and the TGI (NCI-H460; read-out: pTGI (converted)) was 2190 nM. The GI50 (SK-MEL-2; read-out: GI50) was 1760 nM, the CC50 (SK-MEL-2; [1]) was greater than 100000 nM and the TGI (SK-MEL-2; read-out: TGI) was 6670 nM. The GI50 (SK-MEL-2; read-out: pGI50 (converted)) was 1780 nM, the CC50 (SK-MEL-2; [2]) was greater than 100000 nM and the TGI (SK-MEL-2; read-out: pTGI (converted)) was 6610 nM. The GI50 (SK-OV-3; read-out: GI50) was 1860 nM, the LC50 (SK-OV-3; read-out: LC50) was 7280 nM and the TGI (SK-OV-3; read-out: TGI) was 3680 nM. For the same molecule, the GI50 (SK-OV-3; read-out: pGI50 (converted)) was 1860 nM, the LC50 (SK-OV-3; read-out: pLC50 (converted)) was 7240 nM and the TGI (SK-OV-3; read-out: pTGI (converted)) was 3720 nM. For the same molecule, the GI50 (MOLT-4; read-out: GI50) was 282 nM, the CC50 (MOLT-4; [1]) was greater than 100000 nM and the TGI (MOLT-4; read-out: TGI) was greater than 100000 nM. The GI50 (MOLT-4; read-out: pGI50 (converted)) was 282 nM, the CC50 (MOLT-4; [2]) was greater than 100000 nM and the TGI (MOLT-4; read-out: pTGI) was greater than 100000 nM. For the same molecule, the GI50 (MCF7; read-out: GI50) was 355 nM, the LC50 (MCF7; read-out: LC50) was 5970 nM and the TGI (MCF7; read-out: TGI) was 1500 nM. The GI50 (MCF7; read-out: pGI50 (converted)) was 355 nM, the LC50 (MCF7; read-out: pLC50 (converted)) was 6030 nM and the TGI (MCF7; read-out: pTGI (converted)) was 1510 nM. It also gave a GI50 (DU-145; read-out: GI50) of 1200 nM, a CC50 (DU-145; [1]) of 5020 nM and a TGI (DU-145; read-out: TGI) of 2460 nM. It also gave a GI50 (DU-145; read-out: pGI50 (converted)) of 1200 nM, a CC50 (DU-145; [2]) of 5010 nM and a TGI (DU-145; read-out: pTGI (converted)) of 2450 nM. The growth at 10 µM (IGROV-1) was 0.38%, the GI50 (HCT-116; read-out: GI50) was 320 nM and the CC50 (HCT-116; [1]) was 5060 nM. For the same molecule, the TGI (HCT-116; read-out: TGI) was 1240 nM, the GI50 (HCT-116; read-out: pGI50 (converted)) was 316 nM and the CC50 (HCT-116; [2]) was 5010 nM. It also gave a TGI (HCT-116; read-out: pTGI (converted)) of 1230 nM, a GI50 (OVCAR-3; read-out: GI50) of 514 nM and an LC50 (OVCAR-3; read-out: LC50) of 4600 nM. It also gave a TGI (OVCAR-3; read-out: TGI) of 1800 nM, a GI50 (OVCAR-3; read-out: pGI50 (converted)) of 513 nM and an LC50 (OVCAR-3; read-out: pLC50 (converted)) of 4570 nM. The TGI (OVCAR-3; read-out: pTGI (converted)) was 1820 nM.
